The list is a sample of the results.
Apaf1 activ = activators of human Apaf-1 apoptosome; Apaf-1 apoptosome caspase-3 activation, DEVD-Rh110 fluorescence; hits give low values; 330,000 compounds, 0.31% hits; AID 489031; O14727; activity change, negative = activation, % at 20 µM;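 active means activity change at or below -40% at 20 µM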
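system = biochemical Apaf-1 apoptosome reconstitution | buffer or medium = 20 mM HEPES pH 7.5 with CHAPS, BSA | also added = dATP and cytochrome c as apoptosome triggers, (Z-DEVD)2-Rh110 substrate | incubation = 30 min compound preincubation and 50 min reaction, both room temperature | measured by = fluorescence, 540 nm emission, 480 nm excitation | read-out basis = Caspase-3 cleavage activity downstream of Apaf-1 activation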
Rh110 act interf = interferes with Rh110 fluorescence, flagging false Apaf-1 activators | shares compounds with Apaf1 activ | fluorescence interference (activity change), % at 20 µM, hits read low | Rh110 fluorescence interference, quenched caspase reaction, Ex480/Em540 | 980 tested, under 10 active | AID 504616;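 active means mean activity change at or below -40% when tested at 20 µM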
Apaf-1 act conf2 = Apaf-1 (human) activation, single-dose confirmed | AID 504617 | activity change, negative = activation, % at 20 µM | reconstituted apoptosome caspase-3 activity, DEVD-Rh110 fluorescence; hits give low values | 980 compounds, 5% hits | shares compounds with Apaf1 activ;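 active means mean activity change at or below -40%, meaning activation of 40% or more, at 20 µM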
* hit, by the source's call; nt = no result given.

SMILES | Apaf1 activ | Rh110 act interf | Apaf-1 act conf2
S=C(Nc1ccc2[nH]ccc2c1)NC1CCCCC1 | -86* | 2 | 21
CC1=[N+](C)c2ccc3ccccc3c2C1(C)C | 42 | nt | nt
COc1cccc2c1C(=O)c1c(O)c3c(c(O)c1C2=O)C[C@@](O)(C(=O)CO)C[C@@H]3O[C@H]1C[C@H](N)[C@@H](O)[C@H](C)O1 | 56 | nt | nt
CCC(C)(C)c1ccc(OCCCC[n+]2ccc(C)cc2)c(C(C)(C)CC)c1 | 48 | nt | nt
Oc1ccc(/C=N/N2CCCCC2)c(O)c1O | 70 | nt | nt
CCOc1cc(/C=C2\C(=O)N(c3nc(-c4ccc(Br)cc4)cs3)N=C2c2ccccc2)ccc1O | 53 | nt | nt
Cc1ccc(S(=O)(=O)N2CCC(C(=O)OCC(=O)N(C)CC(=O)Nc3ccc(F)cc3)CC2)cc1C | 52 | nt | nt
O=C1c2ccccc2-c2onc3c(N4CCN(CCO)CC4)cc(N4CCN(C(=O)c5ccco5)CC4)c1c23 | 52 | nt | nt
O=C1CCCC/C1=C\Nc1ccc(Cl)cn1 | -73* | 9 | 17
COc1ccccc1/C=C/C(=O)OCC(=O)NC1CCS(=O)(=O)C1 (stereo unspecified) | -78* | -5 | 5
COc1cccc2c1[C@@H]1CN(CCCCn3c(=O)[nH]c4c(sc5ncc(-c6ccccc6)nc54)c3=O)C[C@@H]1CO2 | 48 | nt | nt
FC(F)(F)c1cc(CCN2CCNC[C@H]2Cc2cccc3ccccc23)cc(C(F)(F)F)c1 | 72 | nt | nt
COC(=O)CCC(=O)N1CN2CN(C(=O)CCC(=O)OC)CC([N+](=O)[O-])(C2)C1 | -152* | 2 | 7
Cc1oc2c(c1C(=O)O)C(=O)c1ccccc1C2=O | 79 | nt | nt
O=c1oc2cc(O)ccc2c2oc3cc(O)ccc3c12 | -41* | 15 | 18
CSc1ccccc1NC(=O)COc1ccc2c(c1)OCO2 | 45 | nt | nt
COc1ccc(CCn2c(N)c(C(=O)NCc3ccco3)c3nc4ccccc4nc32)cc1OC | 63 | nt | nt
O=C(O)c1ccc(NC2=C/C(=N/S(=O)(=O)c3ccccc3)c3ccccc3C2=O)cc1 | 96 | nt | nt
O=C1C(Cl)=C(NC(=O)c2ccccc2)C(=O)C(Cl)=C1NC(=O)c1ccccc1 | 56 | nt | nt
Cc1c(CCOC(=O)c2ccc(Cl)cc2Cl)sc[n+]1CC(=O)c1ccccc1 | 56 | nt | nt
CCOC(=O)C1=C(c2ccccc2)NC(N)=NC1c1ccc(OCc2ccc(Cl)cc2)c(OC)c1 (stereo unspecified) | 58 | nt | nt
N#Cc1c(N(CCO)CCO)nc(N)c2c(N)nc3c(c12)CC(=O)N3CC1CCCO1 (stereo unspecified) | 98 | nt | nt
CN(CC(=O)Nc1ccc(Cl)c(Cl)c1)C(=O)C12CC3CC(CC(C3)C1)C2 | -86* | -4 | 20
CC1CCN(C(=O)CSc2nnc(Cn3c(=O)sc4ccccc43)n2C)CC1 | 43 | nt | nt
COc1cccc2nc3cc(C)c(C)cc3nc12 | 84 | nt | nt
SMILES | Apaf1 activ | Rh110 act interf | Apaf-1 act conf2
Nc1ccccc1C(=O)Nc1cccc2ccccc12 | -114* | -9 | 16
NC1=NC[C@H](Cc2ccc(O)cc2)N1CCCCC1CCCCC1 | 53 | nt | nt
Cc1cccc(C)c1N1CCN(c2n[nH]c(N)n2)CC1 | -60* | 3 | 19
CCCCCCCCCCOC(=O)Cn1c(COc2ccccc2OC)[n+](C)c2ccccc21 | 71 | nt | nt
C#CCOCCOCCOCCNc1nc(N2CCN(C(=O)[C@H]([C@@H](C)CC)n3cc([C@@H](N)Cc4ccc(O)cc4)nn3)CC2)nc(N2CCN(C(=O)[C@H](CCCCN)n3cc([C@@H](N)CO)nn3)CC2)n1 | 52 | nt | nt
Cc1ccc(C=Nc2ccccc2C(=O)Nc2ccccc2)cc1 | -464* | 5 | 8
C=CC(=C)CC(NC)c1ccccc1 (stereo unspecified) | -48* | 6 | 1
C[C@@H](CSc1ccc(Br)cc1)CN1CC[C@H](NC(=O)OCc2ccccc2)CCC1=O | 40 | nt | nt
Cc1ccc(-n2nc3ccc(N)cc3n2)cc1 | 82 | nt | nt
COc1ccc(C(=O)NCC(=O)OCc2ccc([N+](=O)[O-])cc2)cc1 | -70* | 12 | 11
CCn1c2ccccc2c2nnc(SCC(=O)c3c(N)n(C)c(=O)n(C)c3=O)nc21 | 54 | nt | nt

Bioassay records (PubChem)
